# Reference: ChEMBL document CHEMBL4689842, “EUbOPEN Chemogenomics Library wave 1” (2021)
# System: HEK-293T
# Experiment: Multiplex assay against HEK293T;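 as to Population Tubulin-Different-Phenotype (%): share of the cells with healthy nuclei that show this phenotype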
# Type: toxicity, cell-based
# Conditions: human
# Outline: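 Live cells were stained at seeding with Hoechst33342, BioTracker Green Microtubule Cytoskeleton Dye, MitoTracker Red and Annexin V Alexa Fluor 680, then imaged on a CQ1 microscope at 37°C and 5% CO2 after compound addition. CellPathfinder machine-learning gating split cells into Hoechst high-intensity objects or normal cells. Normal cells were split into healthy, pyknosed or fragmented nuclei, and pyknosed cells into mitotic or apoptotic. Tubulin, mitochondrial-mass and membrane-permeability phenotypes are per cents of healthy-nucleus cells.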
# [1] = 12 h, 1 µM, compound concentration 1 uM, replicate 1
# [2] = 12 h, 1 µM, compound concentration 1 uM, replicate 2
# [3] = 12 h, 10 µM, compound concentration 10 uM, replicate 1
# [4] = 12 h, 10 µM, compound concentration 10 uM, replicate 2
# [5] = 24 h, 1 µM, compound concentration 1 uM, replicate 1
# [6] = 24 h, 1 µM, compound concentration 1 uM, replicate 2
# [7] = 24 h, 10 µM, compound concentration 10 uM, replicate 1
# [8] = 24 h, 10 µM, compound concentration 10 uM, replicate 2
# [9] = 48 h, 1 µM, compound concentration 1 uM, replicate 1
# [10] = 48 h, 1 µM, compound concentration 1 uM, replicate 2
# [11] = 48 h, 10 µM, compound concentration 10 uM, replicate 1
# [12] = 48 h, 10 µM, compound concentration 10 uM, replicate 2
compound,measurement,setting,value
CCOC(=O)CCNc1cc(N2CCc3ccccc3CC2)nc(-c2ccccn2)n1,Population Apoptotic (%),[1],15%
same,Population Fragmented Nuclei (%),[1],15%
same,Population Healthy Nuclei (%),[1],66%
same,Population Hoechst High Intensity Objects (%),[1],9%
same,Population Membrane Permeable-Phenotype (%),[1],4%
same,Population Mitochondria Different-Phenotype (%),[1],3%
same,Population Mitotic Cells (%),[1],84%
same,Population Normal (%),[1],90%
same,Population Pyknosed Nuclei (%),[1],17%
same,Population Tubulin-Different-Phenotype (%),[1],4%
same,Total Cell Count,[1],720
same,Population Apoptotic (%),[2],8%
same,Population Fragmented Nuclei (%),[2],8%
same,Population Healthy Nuclei (%),[2],86%
same,Population Hoechst High Intensity Objects (%),[2],1%
same,Population Membrane Permeable-Phenotype (%),[2],1%
same,Population Mitochondria Different-Phenotype (%),[2],8%
same,Population Mitotic Cells (%),[2],91%
same,Population Normal (%),[2],98%
same,Population Pyknosed Nuclei (%),[2],4%
same,Population Tubulin-Different-Phenotype (%),[2],5%
same,Total Cell Count,[2],1753
same,Population Apoptotic (%),[3],22%
same,Population Fragmented Nuclei (%),[3],13%
same,Population Healthy Nuclei (%),[3],54%
same,Population Hoechst High Intensity Objects (%),[3],16%
same,Population Membrane Permeable-Phenotype (%),[3],4%
same,Population Mitochondria Different-Phenotype (%),[3],27%
same,Population Mitotic Cells (%),[3],77%
same,Population Normal (%),[3],83%
same,Population Pyknosed Nuclei (%),[3],32%
same,Population Tubulin-Different-Phenotype (%),[3],31%
same,Total Cell Count,[3],622
same,Population Apoptotic (%),[4],26%
same,Population Fragmented Nuclei (%),[4],3%
same,Population Healthy Nuclei (%),[4],87%
same,Population Hoechst High Intensity Objects (%),[4],4%
same,Population Membrane Permeable-Phenotype (%),[4],2%
same,Population Mitochondria Different-Phenotype (%),[4],43%
same,Population Mitotic Cells (%),[4],73%
same,Population Normal (%),[4],95%
same,Population Pyknosed Nuclei (%),[4],8%
same,Population Tubulin-Different-Phenotype (%),[4],56%
same,Total Cell Count,[4],1158
same,Population Apoptotic (%),[5],20%
same,Population Fragmented Nuclei (%),[5],12%
same,Population Healthy Nuclei (%),[5],79%
same,Population Hoechst High Intensity Objects (%),[5],4%
same,Population Mitochondria Different-Phenotype (%),[5],2%
same,Population Mitotic Cells (%),[5],79%
same,Population Normal (%),[5],95%
same,Population Pyknosed Nuclei (%),[5],8%
same,Population Tubulin-Different-Phenotype (%),[5],7%
same,Total Cell Count,[5],821
same,Population Apoptotic (%),[6],1%
same,Population Fragmented Nuclei (%),[6],23%
same,Population Healthy Nuclei (%),[6],73%
same,Population Hoechst High Intensity Objects (%),[6],2%
same,Population Membrane Permeable-Phenotype (%),[6],5%
same,Population Mitochondria Different-Phenotype (%),[6],1%
same,Population Mitotic Cells (%),[6],98%
same,Population Normal (%),[6],97%
same,Population Pyknosed Nuclei (%),[6],2%
same,Population Tubulin-Different-Phenotype (%),[6],6%
same,Total Cell Count,[6],2917
same,Population Apoptotic (%),[7],40%
same,Population Fragmented Nuclei (%),[7],14%
same,Population Healthy Nuclei (%),[7],46%
same,Population Hoechst High Intensity Objects (%),[7],18%
same,Population Membrane Permeable-Phenotype (%),[7],4%
same,Population Mitochondria Different-Phenotype (%),[7],54%
same,Population Mitotic Cells (%),[7],59%
same,Population Normal (%),[7],81%
same,Population Pyknosed Nuclei (%),[7],38%
same,Population Tubulin-Different-Phenotype (%),[7],47%
same,Total Cell Count,[7],535
same,Population Apoptotic (%),[8],29%
same,Population Fragmented Nuclei (%),[8],4%
same,Population Healthy Nuclei (%),[8],83%
same,Population Hoechst High Intensity Objects (%),[8],8%
same,Population Membrane Permeable-Phenotype (%),[8],2%
same,Population Mitochondria Different-Phenotype (%),[8],50%
same,Population Mitotic Cells (%),[8],70%
same,Population Normal (%),[8],91%
same,Population Pyknosed Nuclei (%),[8],12%
same,Population Tubulin-Different-Phenotype (%),[8],65%
same,Total Cell Count,[8],1034
Cc1ccc(S(=O)(=O)NC2c3ccccc3Oc3ccccc32)cc1,Population Apoptotic (%),[1],46%
same,Population Fragmented Nuclei (%),[1],11%
same,Population Healthy Nuclei (%),[1],44%
same,Population Hoechst High Intensity Objects (%),[1],11%
same,Population Membrane Permeable-Phenotype (%),[1],2%
same,Population Mitochondria Different-Phenotype (%),[1],64%
same,Population Mitotic Cells (%),[1],53%
same,Population Normal (%),[1],88%
same,Population Pyknosed Nuclei (%),[1],44%
same,Population Tubulin-Different-Phenotype (%),[1],27%
same,Total Cell Count,[1],362
same,Population Apoptotic (%),[2],21%
same,Population Fragmented Nuclei (%),[2],5%
same,Population Healthy Nuclei (%),[2],49%
same,Population Hoechst High Intensity Objects (%),[2],2%
same,Population Membrane Permeable-Phenotype (%),[2],17%
same,Population Mitochondria Different-Phenotype (%),[2],9%
same,Population Mitotic Cells (%),[2],78%
same,Population Normal (%),[2],97%
same,Population Pyknosed Nuclei (%),[2],45%
same,Population Tubulin-Different-Phenotype (%),[2],22%
same,Total Cell Count,[2],179
same,Population Apoptotic (%),[3],59%
same,Population Fragmented Nuclei (%),[3],32%
same,Population Healthy Nuclei (%),[3],37%
same,Population Hoechst High Intensity Objects (%),[3],11%
same,Population Membrane Permeable-Phenotype (%),[3],3%
same,Population Mitochondria Different-Phenotype (%),[3],86%
same,Population Mitotic Cells (%),[3],40%
same,Population Normal (%),[3],88%
same,Population Pyknosed Nuclei (%),[3],30%
same,Population Tubulin-Different-Phenotype (%),[3],74%
same,Total Cell Count,[3],398
same,Population Apoptotic (%),[4],16%
same,Population Fragmented Nuclei (%),[4],33%
same,Population Healthy Nuclei (%),[4],34%
same,Population Hoechst High Intensity Objects (%),[4],5%
same,Population Membrane Permeable-Phenotype (%),[4],12%
same,Population Mitochondria Different-Phenotype (%),[4],33%
same,Population Mitotic Cells (%),[4],83%
same,Population Normal (%),[4],94%
same,Population Pyknosed Nuclei (%),[4],31%
same,Population Tubulin-Different-Phenotype (%),[4],49%
same,Total Cell Count,[4],307
same,Population Apoptotic (%),[5],41%
same,Population Fragmented Nuclei (%),[5],10%
same,Population Healthy Nuclei (%),[5],47%
same,Population Hoechst High Intensity Objects (%),[5],13%
same,Population Membrane Permeable-Phenotype (%),[5],4%
same,Population Mitochondria Different-Phenotype (%),[5],55%
same,Population Mitotic Cells (%),[5],58%
same,Population Normal (%),[5],86%
same,Population Pyknosed Nuclei (%),[5],41%
same,Population Tubulin-Different-Phenotype (%),[5],41%
same,Total Cell Count,[5],392
same,Population Apoptotic (%),[6],22%
same,Population Fragmented Nuclei (%),[6],8%
same,Population Healthy Nuclei (%),[6],55%
same,Population Hoechst High Intensity Objects (%),[6],1%
same,Population Membrane Permeable-Phenotype (%),[6],23%
same,Population Mitochondria Different-Phenotype (%),[6],12%
same,Population Mitotic Cells (%),[6],77%
same,Population Normal (%),[6],98%
same,Population Pyknosed Nuclei (%),[6],36%
same,Population Tubulin-Different-Phenotype (%),[6],29%
same,Total Cell Count,[6],239
same,Population Apoptotic (%),[7],55%
same,Population Fragmented Nuclei (%),[7],13%
same,Population Healthy Nuclei (%),[7],55%
same,Population Hoechst High Intensity Objects (%),[7],10%
same,Population Membrane Permeable-Phenotype (%),[7],7%
same,Population Mitochondria Different-Phenotype (%),[7],68%
same,Population Mitotic Cells (%),[7],45%
same,Population Normal (%),[7],89%
same,Population Pyknosed Nuclei (%),[7],30%
same,Population Tubulin-Different-Phenotype (%),[7],55%
same,Total Cell Count,[7],362
same,Population Apoptotic (%),[8],17%
same,Population Fragmented Nuclei (%),[8],11%
same,Population Healthy Nuclei (%),[8],52%
same,Population Hoechst High Intensity Objects (%),[8],3%
same,Population Membrane Permeable-Phenotype (%),[8],9%
same,Population Mitochondria Different-Phenotype (%),[8],31%
same,Population Mitotic Cells (%),[8],82%
same,Population Normal (%),[8],96%
same,Population Pyknosed Nuclei (%),[8],36%
same,Population Tubulin-Different-Phenotype (%),[8],47%
same,Total Cell Count,[8],283
same,Population Apoptotic (%),[9],34%
same,Population Fragmented Nuclei (%),[9],18%
same,Population Healthy Nuclei (%),[9],46%
same,Population Hoechst High Intensity Objects (%),[9],12%
same,Population Membrane Permeable-Phenotype (%),[9],2%
same,Population Mitochondria Different-Phenotype (%),[9],26%
same,Population Mitotic Cells (%),[9],65%
same,Population Normal (%),[9],87%
same,Population Pyknosed Nuclei (%),[9],35%
same,Population Tubulin-Different-Phenotype (%),[9],28%
same,Total Cell Count,[9],465
same,Population Apoptotic (%),[10],13%
same,Population Fragmented Nuclei (%),[10],8%
same,Population Healthy Nuclei (%),[10],78%
same,Population Hoechst High Intensity Objects (%),[10],3%
same,Population Membrane Permeable-Phenotype (%),[10],11%
same,Population Mitochondria Different-Phenotype (%),[10],3%
same,Population Mitotic Cells (%),[10],86%
same,Population Normal (%),[10],96%
same,Population Pyknosed Nuclei (%),[10],12%
same,Total Cell Count,[10],466
same,Population Apoptotic (%),[11],36%
same,Population Fragmented Nuclei (%),[11],13%
same,Population Healthy Nuclei (%),[11],66%
same,Population Hoechst High Intensity Objects (%),[11],8%
same,Population Membrane Permeable-Phenotype (%),[11],2%
same,Population Mitochondria Different-Phenotype (%),[11],27%
same,Population Mitotic Cells (%),[11],63%
same,Population Normal (%),[11],91%
same,Population Pyknosed Nuclei (%),[11],20%
same,Population Tubulin-Different-Phenotype (%),[11],38%
same,Total Cell Count,[11],453
same,Population Apoptotic (%),[12],12%
same,Population Fragmented Nuclei (%),[12],4%
same,Population Healthy Nuclei (%),[12],73%
same,Population Hoechst High Intensity Objects (%),[12],2%
same,Population Membrane Permeable-Phenotype (%),[12],6%
same,Population Mitochondria Different-Phenotype (%),[12],20%
same,Population Mitotic Cells (%),[12],87%
same,Population Normal (%),[12],97%
same,Population Pyknosed Nuclei (%),[12],22%
same,Population Tubulin-Different-Phenotype (%),[12],45%
same,Total Cell Count,[12],374
